In ChEMBL document CHEMBL5380787, “Optimized M24B Aminopeptidase Inhibitors for CARD8 Inflammasome Activation” (J Med Chem, 2023):
Activity calls are given as the source filed them. The rule behind the calls is not given here.

Columns and labels:
Xaa-Pro dipeptidase = target: T1, Xaa-Pro dipeptidase (Homo sapiens, UniProt P12955); experiment: (§1) Inhibition of recombinant human PEPD using Ala-Pro as substrate assessed as alanine release by measuring increase in fluorescense signal by fluorescence based analysis
T1 sequence (P12955 whole entry): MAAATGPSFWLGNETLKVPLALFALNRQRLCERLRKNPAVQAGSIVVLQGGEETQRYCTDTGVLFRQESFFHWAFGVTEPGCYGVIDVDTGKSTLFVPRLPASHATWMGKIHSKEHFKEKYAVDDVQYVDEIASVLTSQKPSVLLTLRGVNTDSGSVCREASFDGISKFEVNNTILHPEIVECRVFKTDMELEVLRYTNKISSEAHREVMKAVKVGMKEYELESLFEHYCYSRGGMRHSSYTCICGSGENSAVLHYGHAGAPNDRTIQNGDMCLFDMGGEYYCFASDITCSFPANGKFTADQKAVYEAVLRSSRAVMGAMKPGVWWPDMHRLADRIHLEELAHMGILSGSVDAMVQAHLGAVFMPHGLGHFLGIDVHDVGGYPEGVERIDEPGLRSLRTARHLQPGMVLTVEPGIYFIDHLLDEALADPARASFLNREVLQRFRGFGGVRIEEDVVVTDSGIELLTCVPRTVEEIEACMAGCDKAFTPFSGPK

Xaa-Pro aminopeptidase 1 [1] = target: T2, Xaa-Pro aminopeptidase 1 (Homo sapiens, UniProt Q9NQW7); experiment: Inhibition of 6-His tagged XPNPEP1 (unknown origin) expressed in Escherichia coli Rosetta DE3 cells using H-Lys(abz)-Pro-Pro-pNA as substrate incubated for 60 mins by fluorescence based analysis
Method in brief: (§2)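 His6-tagged XPNPEP1 was expressed in E. coli Rosetta DE3 (IPTG, 16 h, 37 °C) and purified on TALON resin. Enzyme at 3.5 nM was exposed to compound, then H-Lys(abz)-Pro-Pro-pNA was added at 100 μM final. Fluorescence (Ex/Em 320/410) was followed for 60 min. Single-point inhibition used 20 μM; IC50 as mean ± SEM of three biological replicates.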

MV4-11 [2] = experiment: Cytotoxicity against human MV4-11 cells assessed as reduction in cell viability incubated for 24 hrs by celltiter-glo assay; assay type: functional, cell-based; settings: MV4-11, 24 h
Method in brief: (§3)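 MV4;11 cells (WT or CASP1−/−), grown in RPMI 1640 with 10% FBS at 37 °C, 5% CO2, plated 2000 cells/well, dosed by pintool across 100 μM to 15.2 nM in three-fold steps for 24 h. Viability by CellTiter-Glo luminescence after 2 min shaking and 10 min at 25 °C. IC50 as mean ± SEM of three biological replicates.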

MV4-11 [3] = experiment: Cytotoxicity against CASP1 knockout human MV4-11 cells assessed as reduction in cell viability incubated for 24 hrs by celltiter-glo assay; assay type: functional, cell-based; settings: MV4-11, 24 h; method in brief: as §3
OCI-AML2 [4] = experiment: Induction of cell death in human OCI-AML2 cells assessed as increase in PI uptake at 6.25 uM incubated for 6 hrs by PI staining based fluorescence analysis; assay type: functional
Method in brief: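 PI flux assay. 2 × 10^4 MV4;11 (WT, CARD8−/− or CASP1−/−) or OCI-AML2 cells in RPMI were given compound at 6.25 μM plus PI at 10 μM final. Fluorescence (Ex/Em 535/617 nm) was read every 5 min at 37 °C for 6 h, baseline-corrected to DMSO and normalized to the maximum response. n = 3.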

MV4-11 [5] = experiment: Cytotoxicity against human MV4-11 cells assessed as reduction in cell viability at 1 uM incubated for 24 hrs by celltiter-glo assay relative to control; assay type: functional
Method in brief: (§4)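 Single-dose viability screen. MV4;11 or OCI-AML2 cells at 2000 cells/well were exposed to 1 μM compound for 24 h. Viability was read by CellTiter-Glo luminescence and expressed as percent inhibition. Values are means of three biological replicates.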

OCI-AML2 [6] = experiment: Cytotoxicity against human OCI-AML2 cells assessed as reduction in cell viability at 1 uM incubated for 24 hrs by celltiter-glo assay relative to control; assay type: functional; method in brief: as §4
[7] = target: T3, Xaa-Pro dipeptidase (Homo sapiens) (UniProt P12955); experiment: Inhibition of recombinant human PEPD using Ala-Pro as substrate assessed as alanine release by measuring increase in fluorescense signal at 1 uM by fluorescence based analysis relative to control
T3 sequence (whole entry): T1 sequence (P12955 whole entry)
Method in brief: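 Recombinant human PEPD at 50 nM was incubated with Ala-Pro at 40 μM final and compound. Released alanine was detected by coupled alanine transaminase/pyruvate oxidase conversion to H2O2 and resorufin fluorescence (Ex/Em 535/587 nm) at 25 °C.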

Xaa-Pro aminopeptidase 1 [8] = target: T2, Xaa-Pro aminopeptidase 1; experiment: Inhibition of 6-His tagged XPNPEP1 (unknown origin) expressed in Escherichia coli Rosetta DE3 cells using H-Lys(abz)-Pro-Pro-pNA as substrate at 20 uM incubated for 60 mins by fluorescence based analysis relative to control; method in brief: as §2
[9] = target: T3, Xaa-Pro dipeptidase (Homo sapiens); experiment: as §1
[10] = Stability of the compound in human MV4-11 cells assessed as esterase-mediated hydrolysis by LC-MS analysis; assay type: ADME, cell-based
Method in brief: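 Compound was incubated in conditioned medium from MV4;11 cells for 24 h at 37 °C, and LC/MS then measured intact ester remaining and the de-esterified free acid. n = 3, mean ± SEM.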

[11] = Stability in human MV4-11 cells assessed as retention time of parent compound incubated for 24 hrs by LC/MS analysis; assay type: ADME, cell-based; settings: mv4-11, 24 h
Method in brief: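 Compound was held in MV4;11 conditioned medium for 24 h at 37 °C, then LC/MS was run, recording the retention times of the parent ester and its free acid.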

[12] = Stability of the compound in human MV4-11 cells assessed as esterase-mediated hydrolysis measured after 8 hrs by LC-MS analysis; assay type: ADME, cell-based; settings: mv4-11, 8 h
MV4-11 [13] = experiment: Cytotoxicity against human MV4-11 cells assessed as reduction in cell viability at 0.015 to 100 uM incubated for 24 hrs by celltiter-glo assay; assay type: functional; settings: dose 0.015-100 µM; method in brief: as §3
MV4-11 [14] = experiment: Cytotoxicity against CASP1 knockout human MV4-11 cells assessed as reduction in cell viability at 0.015 to 100 uM incubated for 24 hrs by celltiter-glo assay; assay type: functional; settings: dose 0.015-100 µM; method in brief: as §3
N/TERT-1 = experiment: Cytotoxicity against immortalized human N/TERT-1 Keratinocytes expressing human NLRP1 assessed as cell death at 10 uM incubated for 24 hrs by celltiter-glo assay; assay type: functional, cell-based
Method in brief: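 N/TERT-1 keratinocytes grown in keratinocyte serum-free medium with penicillin/streptomycin, bovine pituitary extract (25 μg/mL) and EGF (0.2 ng/mL), 37 °C, 5% CO2. Compound added by pintool to 2000 cells/well, 24 h exposure. Viability read by CellTiter-Glo luminescence after 2 min shaking and 10 min at 25 °C. Mean ± SEM of three biological replicates.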

BMDM [15] = experiment: Induction of pyroptosis in C57BL/6J mouse BMDM cells expressing NLRP1A and NLRP1B allele 2 assessed as LDH release at 10 uM incubated for 24 hrs; assay type: functional, cell-based
Method in brief: (§5)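 Bone marrow from femurs and tibias of 7–12-week-old C57BL/6J mice, red cells lysed. Cells differentiated 6 days at 37 °C in DMEM with 10% FBS and 15–20% L-cell medium, then replated. Exposure 24 h. LDH in supernatant measured relative to a 9% Triton X-100 lysis control. For GSDMD cleavage, cells sonicated in PBS, protein normalized, SDS-PAGE immunoblot.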

RAW264.7 [16] = experiment: Induction of pyroptosis in mouse RAW264.7 cells expressing NLRP1B allele 1 assessed as LDH release at 10 uM incubated for 24 hrs; assay type: functional, cell-based
Method in brief: (§6)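 RAW264.7 cells in DMEM with L-glutamine and 10% FBS, 5 × 10^5 cells/well, treated 24 h. LDH in supernatant measured relative to a 9% Triton X-100 lysis control. GSDMD cleavage by immunoblot of PBS-sonicated lysates with protein normalized. Mean ± SEM of three biological replicates.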

BMDM [17] = experiment: Induction of pyroptosis in C57BL/6J mouse BMDM cells expressing NLRP1A and NLRP1B allele 2 assessed as GSDMD clevage at 10 uM incubated for 24 hrs by immunoblot analysis; assay type: functional, cell-based; method in brief: as §5
RAW264.7 [18] = experiment: Induction of pyroptosis in mouse RAW264.7 cells expressing NLRP1B allele 1 assessed as GSDMD clevage at 10 uM incubated for 24 hrs by immunoblot analysis; assay type: functional, cell-based; method in brief: as §6
HEK-293T [19] = experiment: Induction of pyroptosis in human HEK293T cells expressing CASP1 and GSDMD cotransfected with dTAG-CARD8ZUC and CARD8 FIIND S297A assessed as destabilization of DPP9-CARD8 ternary complex by measuring GSDMD clevage at 10 uM incubated for 6 hrs in presence of dTAG13 by immunoblot analysis; assay type: functional, cell-based
Method in brief: (§7)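 HEK293T cells stably expressing CASP1 and GSDMD, 1.5 × 10^5 cells/well. 24 h later treated with dTAG-13 (500 nM) plus compound, DMSO as vehicle, for 6 h. Read-outs were supernatant LDH against a lysis control and GSDMD immunoblot.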

HEK-293T [20] = experiment: Induction of pyroptosis in human HEK293T cells expressing CASP1 and GSDMD cotransfected with dTAG-CARD8ZUC and CARD8 FIIND S297A assessed as destabilization of DPP9-CARD8 ternary complex by measuring LDH release at 10 uM incubated for 6 hrs in presence of dTAG13; assay type: functional, cell-based; method in brief: as §7
THP-1 [21] = experiment: Induction of pyroptosis in CARD8 knockout human THP-1 cells harboring dox-inducible […] E274R mutant assessed as cell death by measuring LDH release at 10 uM pretreated with doxycycline for 16 hrs followed by compound addition and measured after 6 hrs; assay type: functional, cell-based
Method in brief: (§8)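 CARD8−/− THP-1 cells stably carrying DOX-inducible CARD8 E274R, grown in RPMI 1640 with 10% FBS, 5 × 10^5 cells/well. DOX (100 ng/mL) for 16 h or no DOX, then compound for 6 h. Supernatant LDH measured relative to a Triton X-100 lysis control. GSDMD cleavage by SDS-PAGE immunoblot of protein-normalized lysates.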

THP-1 [22] = experiment: Induction of pyroptosis in CARD8 knockout human THP-1 cells harboring dox-inducible […] E274R mutant assessed as GSDMD cleavage at 10 uM pretreated with doxycycline for 16 hrs followed by compound addition and measured after 6 hrs by immunoblot analysis; assay type: functional, cell-based; method in brief: as §8

T2 sequence (Q9NQW7 whole entry): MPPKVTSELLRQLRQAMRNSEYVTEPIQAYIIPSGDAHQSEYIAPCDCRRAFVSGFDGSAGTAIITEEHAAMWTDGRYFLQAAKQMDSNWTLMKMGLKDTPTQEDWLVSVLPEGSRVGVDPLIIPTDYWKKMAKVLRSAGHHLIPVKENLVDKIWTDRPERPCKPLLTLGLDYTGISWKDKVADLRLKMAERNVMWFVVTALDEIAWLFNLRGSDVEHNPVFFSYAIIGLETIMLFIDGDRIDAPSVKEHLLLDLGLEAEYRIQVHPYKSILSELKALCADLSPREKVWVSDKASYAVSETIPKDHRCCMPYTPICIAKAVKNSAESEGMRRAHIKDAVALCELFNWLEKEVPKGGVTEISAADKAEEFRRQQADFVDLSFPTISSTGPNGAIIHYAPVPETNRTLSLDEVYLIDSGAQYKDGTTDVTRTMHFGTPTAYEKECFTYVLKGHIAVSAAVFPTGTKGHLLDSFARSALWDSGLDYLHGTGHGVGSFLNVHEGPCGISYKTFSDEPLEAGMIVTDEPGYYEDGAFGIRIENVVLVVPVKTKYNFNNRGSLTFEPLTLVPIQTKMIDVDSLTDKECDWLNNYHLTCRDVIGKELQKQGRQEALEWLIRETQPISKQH

CC(C)C[C@H](NC(=O)[C@@H]1CCCN1C(=O)[C@@H](O)[C@H](N)CC(C)C)C(=O)NCCc1ccc2cc[nH]c2c1
IC50 (Xaa-Pro dipeptidase): 10 µM | IC50 (Xaa-Pro aminopeptidase 1 [1]): 2 µM | IC50 (MV4-11 [2]): 1.3 µM

COC(=O)[C@@H](NC(=O)[C@@H]1CCCN1C(=O)[C@@H](O)[C@H](N)CC(C)C)C(C)C
IC50 (MV4-11 [2]): 0.45 µM | IC50 (MV4-11 [3]): > 20 µM | Activity (OCI-AML2 [4]): Active | Activity (MV4-11 [5]): 59% | Activity (OCI-AML2 [6]): 32% | inhibition [7]: 42% | inhibition (Xaa-Pro aminopeptidase 1 [8]): 65%

CC(C)C[C@@H](N)[C@H](O)C(=O)N1CCC[C@H]1C(=O)OC1CCCC1
inhibition [9]: Active | inhibition (Xaa-Pro aminopeptidase 1 [1]): Active | Stability [10]: Stable

CC(C)C[C@H](NC(=O)[C@@H]1CCCN1C(=O)[C@@H](O)[C@H](N)CC(C)C)C(=O)NCCc1ccccc1
IC50 (MV4-11 [2]): 0.84 µM | Retention_time [11]: 3.24 min

CC(C)C[C@@H](N)[C@H](O)C(=O)N1CCC[C@H]1C(=O)OC(C)(C)C
inhibition [9]: Active | inhibition (Xaa-Pro aminopeptidase 1 [1]): Active | Stability [10]: Stable | Stability [12]: Unstable

CC[C@H](C)[C@H](NC(=O)[C@@H]1CCCN1C(=O)[C@@H](O)[C@H](N)CC(C)C)C(=O)OC
IC50 (MV4-11 [2]): 0.6 µM | IC50 (MV4-11 [3]): > 20 µM | Activity (MV4-11 [5]): 56% | Activity (OCI-AML2 [6]): 42% | inhibition [7]: 48% | inhibition (Xaa-Pro aminopeptidase 1 [8]): 68%

COC(=O)[C@H](C)NC(=O)[C@@H]1CCCN1C(=O)[C@@H]1CCCN1C(=O)[C@@H](O)[C@H](N)CC(C)C
IC50 (MV4-11 [2]): 35 µM | IC50 (MV4-11 [3]): > 100 µM | Activity (MV4-11 [5]): 107% | Activity (OCI-AML2 [6]): 95% | inhibition [7]: 96% | inhibition (Xaa-Pro aminopeptidase 1 [8]): 23%

CC(C)C[C@H](NC(=O)[C@@H]1CCCN1C(=O)[C@@H](O)[C@H](N)CC(C)C)C(=O)O
inhibition [9]: Active | inhibition (Xaa-Pro aminopeptidase 1 [1]): Active | Retention_time [11]: 2.6 min

COC(=O)[C@H](CC(C)C)NC(=O)[C@@H](O)[C@H](N)Cc1ccccc1 [BESTATIN METHYL ESTER]
IC50 (Xaa-Pro dipeptidase): > 100 µM | IC50 (Xaa-Pro aminopeptidase 1 [1]): 298 µM | IC50 (MV4-11 [2]): 3.9 µM | Activity (MV4-11 [13]): 11% | Activity (MV4-11 [14]): 11%

COC(=O)[C@H](Cc1ccccc1)NC(=O)[C@@H]1CCCN1C(=O)[C@@H](O)[C@H](N)CC(C)C
IC50 (MV4-11 [2]): 0.66 µM | IC50 (MV4-11 [3]): > 20 µM | Activity (MV4-11 [5]): 72% | Activity (OCI-AML2 [6]): 42% | inhibition [7]: 43% | inhibition (Xaa-Pro aminopeptidase 1 [8]): 81%

CC(C)[C@H](N)C(=O)N1CCC[C@H]1B(O)O
Activity (N/TERT-1): Active | Activity (BMDM [15]): Active | Activity (RAW264.7 [16]): Active | Activity (BMDM [17]): Active | Activity (RAW264.7 [18]): Active | Activity (HEK-293T [19]): Active | Activity (HEK-293T [20]): Active | Activity (THP-1 [21]): inactive | Activity (THP-1 [22]): inactive
